{"source": "ChEMBL document CHEMBL4020830", "about": "“Design, Synthesis, and Evaluation of a Novel Series of Indole Sulfonamide Peroxisome Proliferator Activated Receptor (PPAR) α/γ/δ Triple Activators: Discovery of Lanifibranor, a New Antifibrotic Clinical Candidate” (J Med Chem, 2018)", "key": {"Rattus norvegicus [1]": {"test_system": "Rattus norvegicus", "assay": "Toxicity in Sprague-Dawley rat assessed as reduction in hematocrit level at 100 mg/kg for 4 weeks", "type": "organism-based", "settings": "in vivo, 672 h", "in_short": "(§1)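 Sprague-Dawley rats were treated at 100 and 1000 mg/kg. Hematocrit and plasma volume were assessed after 4 weeks of treatment and heart weight after 6 weeks. Each was compared with the control group by one-way ANOVA followed by Dunnett's test.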"}, "Rattus norvegicus [2]": {"test_system": "Rattus norvegicus", "assay": "Toxicity in Sprague-Dawley rat assessed as increase in heart weight at 100 mg/kg for 6 weeks", "type": "organism-based", "settings": "in vivo, 1008 h", "in_short": "as §1"}, "Rattus norvegicus [3]": {"test_system": "Rattus norvegicus", "assay": "Toxicity in Sprague-Dawley rat assessed as increase in plasma volume at 100 mg/kg for 4 weeks by evans blue dye based assay", "type": "organism-based", "settings": "in vivo, 672 h", "in_short": "as §1"}, "Rattus norvegicus [4]": {"test_system": "Rattus norvegicus", "assay": "Toxicity in Sprague-Dawley rat assessed as increase in heart weight at 10 mg/kg for 6 weeks", "type": "organism-based", "settings": "in vivo, 1008 h"}, "Rattus norvegicus [5]": {"test_system": "Rattus norvegicus", "assay": "Toxicity in Sprague-Dawley rat assessed as reduction in hematocrit level at 10 mg/kg for 4 weeks", "type": "organism-based", "settings": "in vivo, 672 h"}, "Rattus norvegicus [6]": {"test_system": "Rattus norvegicus", "assay": "Toxicity in Sprague-Dawley rat assessed as increase in plasma volume at 10 mg/kg for 4 weeks by evans blue dye based assay", "type": "organism-based", "settings": "in vivo, 672 h"}, "[7]": {"target": "T1, Peroxisome proliferator-activated receptor delta (Homo sapiens, UniProt Q03181)", "T1 sequence (Q03181 whole entry)": "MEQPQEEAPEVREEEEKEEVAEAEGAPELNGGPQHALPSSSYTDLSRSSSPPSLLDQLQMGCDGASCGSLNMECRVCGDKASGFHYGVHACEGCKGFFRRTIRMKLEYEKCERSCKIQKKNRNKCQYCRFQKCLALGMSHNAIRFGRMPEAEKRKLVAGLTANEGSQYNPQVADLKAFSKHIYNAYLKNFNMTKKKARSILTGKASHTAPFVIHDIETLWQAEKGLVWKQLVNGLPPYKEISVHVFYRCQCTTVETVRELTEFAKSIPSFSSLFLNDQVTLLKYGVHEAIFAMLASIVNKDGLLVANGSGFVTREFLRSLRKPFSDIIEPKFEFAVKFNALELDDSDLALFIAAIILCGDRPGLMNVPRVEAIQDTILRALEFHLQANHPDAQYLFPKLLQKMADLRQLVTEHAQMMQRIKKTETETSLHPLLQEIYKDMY", "assay": "Transactivation of human GAL4-fused PPARdelta LBD expressed in African green monkey COS7 cells co-expressing 5Gal4 pGL3 TK Luc after overnight incubation by luciferase reporter gene assay", "type": "cell-based", "in_short": "(§2)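 Cell-based Gal-4 transactivation assay in COS-7 cells transfected with PPARα, PPARδ or PPARγ ligand-binding domain. EC50 and Emax were derived, with Emax as maximum activation in percent of control. EC50s are means of at least two independent experiments performed in triplicate.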"}, "[8]": {"target": "T2, Peroxisome proliferator-activated receptor gamma (Homo sapiens) (UniProt P37231)", "T2 sequence (whole entry)": "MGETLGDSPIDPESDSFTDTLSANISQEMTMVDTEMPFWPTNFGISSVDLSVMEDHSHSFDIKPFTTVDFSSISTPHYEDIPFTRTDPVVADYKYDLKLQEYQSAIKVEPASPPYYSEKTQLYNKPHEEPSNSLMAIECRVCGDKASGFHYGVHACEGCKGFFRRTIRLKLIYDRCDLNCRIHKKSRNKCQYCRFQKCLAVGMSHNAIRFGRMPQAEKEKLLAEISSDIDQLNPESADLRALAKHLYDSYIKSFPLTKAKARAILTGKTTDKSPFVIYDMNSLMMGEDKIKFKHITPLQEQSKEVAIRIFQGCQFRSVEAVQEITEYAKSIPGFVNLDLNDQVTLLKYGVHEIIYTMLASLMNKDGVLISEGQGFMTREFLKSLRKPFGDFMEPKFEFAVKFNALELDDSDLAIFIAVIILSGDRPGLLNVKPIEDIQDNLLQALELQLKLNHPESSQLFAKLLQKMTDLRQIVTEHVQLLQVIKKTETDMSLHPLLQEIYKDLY", "assay": "Transactivation of human GAL4-fused PPARgamma LBD expressed in African green monkey COS7 cells co-expressing 5Gal4 pGL3 TK Luc after overnight incubation by luciferase reporter gene assay relative to rosiglitazone", "type": "cell-based", "in_short": "as §2"}, "[9]": {"target": "T3, Peroxisome proliferator-activated receptor gamma (Homo sapiens, UniProt P37231)", "T3 sequence (P37231 whole entry)": "T2 sequence (whole entry)", "assay": "Transactivation of human GAL4-fused PPARgamma LBD expressed in African green monkey COS7 cells co-expressing 5Gal4 pGL3 TK Luc after overnight incubation by luciferase reporter gene assay", "type": "cell-based", "in_short": "as §2"}, "[10]": {"assay": "AUC (infinity) in C57Bl6 mouse at 10 mg/kg, po administered as single oral dose", "type": "ADME, organism-based", "settings": "in vivo", "in_short": "(§3)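 Single oral dose of 10 mg/kg in methyl cellulose vehicle given to C57Bl6 mice. Plasma was sampled over a 24 h period. […]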"}, "[11]": {"target": "T4, Peroxisome proliferator-activated receptor delta (Homo sapiens) (UniProt Q03181)", "T4 sequence (whole entry)": "T1 sequence (Q03181 whole entry)", "assay": "Transactivation of human GAL4-fused PPARdelta LBD expressed in African green monkey COS7 cells co-expressing 5Gal4 pGL3 TK Luc after overnight incubation by luciferase reporter gene assay relative to GW501516", "type": "cell-based", "in_short": "as §2"}, "[12]": {"target": "T5, Peroxisome proliferator-activated receptor alpha (Homo sapiens) (UniProt Q07869)", "T5 sequence (whole entry)": "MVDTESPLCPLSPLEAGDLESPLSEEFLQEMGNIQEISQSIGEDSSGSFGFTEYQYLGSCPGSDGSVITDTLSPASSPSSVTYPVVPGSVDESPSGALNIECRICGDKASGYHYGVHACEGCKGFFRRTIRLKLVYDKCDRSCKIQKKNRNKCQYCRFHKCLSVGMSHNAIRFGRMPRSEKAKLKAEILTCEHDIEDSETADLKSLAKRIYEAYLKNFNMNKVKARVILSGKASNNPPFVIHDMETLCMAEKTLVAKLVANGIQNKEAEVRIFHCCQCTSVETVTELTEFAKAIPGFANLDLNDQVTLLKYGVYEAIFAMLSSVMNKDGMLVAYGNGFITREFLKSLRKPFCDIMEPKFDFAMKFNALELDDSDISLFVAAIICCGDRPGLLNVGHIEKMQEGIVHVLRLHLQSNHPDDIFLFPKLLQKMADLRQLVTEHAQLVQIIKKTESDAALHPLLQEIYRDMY", "assay": "Transactivation of human GAL4-fused PPARalpha LBD expressed in African green monkey COS7 cells co-expressing 5Gal4 pGL3 TK Luc after overnight incubation by luciferase reporter gene assay relative to fenofibric acid", "type": "cell-based", "in_short": "as §2"}, "[13]": {"assay": "Cmax in C57Bl6 mouse at 10 mg/kg, po administered as single oral dose", "type": "ADME, organism-based", "settings": "in vivo", "in_short": "as §3"}, "[14]": {"assay": "Tmax in C57Bl6 mouse at 10 mg/kg, po administered as single oral dose", "type": "ADME, organism-based", "settings": "in vivo", "in_short": "as §3"}, "[15]": {"target": "T6, Peroxisome proliferator-activated receptor alpha (Homo sapiens, UniProt Q07869)", "T6 sequence (Q07869 whole entry)": "T5 sequence (whole entry)", "assay": "Transactivation of human GAL4-fused PPARalpha LBD expressed in African green monkey COS7 cells co-expressing 5Gal4 pGL3 TK Luc after overnight incubation by luciferase reporter gene assay", "type": "cell-based", "in_short": "as §2"}, "Rattus norvegicus [16]": {"test_system": "Rattus norvegicus", "assay": "Toxicity in Sprague-Dawley rat assessed as increase in heart weight at 30 mg/kg for 6 weeks", "type": "organism-based", "settings": "in vivo, 1008 h"}}, "note": "pEC50: −log10 of the molar value."}
{"smiles": "COc1ccc(OC(=O)N(CC(=O)O)Cc2ccc(OCCc3nc(-c4ccccc4)oc3C)cc2)cc1", "note": "[MURAGLITAZAR]", "values": [{"measurement": "Activity", "setting": "Rattus norvegicus [1]", "value": "Toxic"}, {"measurement": "Activity", "setting": "Rattus norvegicus [2]", "value": "Toxic"}, {"measurement": "Activity", "setting": "Rattus norvegicus [3]", "value": "Toxic"}]}
{"smiles": "CCO[C@@H](Cc1ccc(OCCc2ccc(OS(C)(=O)=O)cc2)cc1)C(=O)O", "note": "[TESAGLITAZAR]", "values": [{"measurement": "Activity", "setting": "Rattus norvegicus [4]", "value": "Toxic"}, {"measurement": "Activity", "setting": "Rattus norvegicus [5]", "value": "Toxic"}, {"measurement": "Activity", "setting": "Rattus norvegicus [6]", "value": "Toxic"}]}
{"smiles": "O=C(O)CCCc1cc2cc(Cl)ccc2n1S(=O)(=O)c1ccccc1", "values": [{"measurement": "pEC50", "setting": "[7]", "value": 6.19}, {"measurement": "Emax", "setting": "[8]", "value": 46, "unit": "%"}, {"measurement": "pEC50", "setting": "[9]", "value": 6.55}, {"measurement": "AUC(0-inf)", "setting": "[10]", "value": 51100, "unit": "ng·h/mL"}, {"measurement": "Emax", "setting": "[11]", "value": 46, "unit": "%"}, {"measurement": "Emax", "setting": "[12]", "value": 51, "unit": "%"}, {"measurement": "Cmax", "setting": "[13]", "value": 11800, "unit": "ng/mL"}, {"measurement": "Tmax", "setting": "[14]", "value": 1, "unit": "h"}, {"measurement": "pEC50", "setting": "[15]", "value": 6.02}]}
{"smiles": "CN(CCOc1ccc(CC2SC(=O)NC2=O)cc1)c1ccccn1", "note": "(stereo unspecified) [ROSIGLITAZONE]", "values": [{"measurement": "Activity", "setting": "Rattus norvegicus [16]", "value": "Toxic"}]}
